# TCR CD3 inh = blocks the human TCR-CD3 interaction | 0.37% of 360,000 active | TAMRA-labeled TCR probe fluorescence, biochemical | AID 651800 | inhibition, % at 9.4 µM; in the data active means inhibition above about 19%;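 further: recombinant mutant TCR 2C K166C tagged with TAMRA read by polarization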
# HTRA1 inh = inhibitors of human serine peptidase HTRA1; Q92743; recombinant HTRA1, FP-rhodamine activity-based probe, fluorescence polarization; inhibition, % at 5.96 µM; 0.5% of 340,000 active; AID 504803; in the data active means inhibition above about 36%
# Target sequence (Q92743 whole entry, looked up): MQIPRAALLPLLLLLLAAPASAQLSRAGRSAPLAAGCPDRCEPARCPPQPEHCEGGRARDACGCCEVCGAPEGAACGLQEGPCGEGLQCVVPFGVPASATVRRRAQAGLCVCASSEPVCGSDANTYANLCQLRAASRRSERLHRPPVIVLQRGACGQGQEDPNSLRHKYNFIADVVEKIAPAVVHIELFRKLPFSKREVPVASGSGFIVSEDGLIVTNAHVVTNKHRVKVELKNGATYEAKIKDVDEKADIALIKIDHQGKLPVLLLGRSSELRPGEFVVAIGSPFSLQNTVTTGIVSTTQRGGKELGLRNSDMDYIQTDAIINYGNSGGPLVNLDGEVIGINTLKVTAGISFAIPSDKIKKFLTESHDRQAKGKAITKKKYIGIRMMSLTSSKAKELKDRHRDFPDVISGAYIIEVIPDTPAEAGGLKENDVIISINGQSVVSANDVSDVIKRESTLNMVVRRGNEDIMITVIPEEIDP
# ABHD4 inh = inhibitors of mouse ABHD4. Q8VD66. purified mABHD4, FP-Rh probe fluorescence polarization. inhibition, % at 8.92 µM. 0.54% of 370,000 active. AID 720543;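 active means inhibition exceeding the mean over every tested compound plus 3 SD, cut at about 30% in these data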
#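 Assay system: Wild-type mouse ABHD4 protein | Medium: HEPES pH 7.0 buffer, 150 mM NaCl, 0.01% Pluronic F-127 | Incubation: Enzyme–compound pre-incubation 45 min, then probe 60 min, both 25 °C | Technique: Fluorescence polarization with parallel and perpendicular emission, 525/598 nm | Evaluation: % inhibition of FP-Rh probe binding versus controls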
# PRMT1 inh = blocks human protein arginine methyltransferase 1. Q99873. recombinant PRMT1, activity-based probe fluorescence polarization. inhibition, % at 2.79 µM. 1.3% of 370,000 active. AID 652257;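 active means inhibition above about 21% made by adding two undisclosed values, limit read from the data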
# SIAE inh = human SIAE inhibition, primary screen. Q9HAT2. 0.69% of 370,000 active. SIAE FP-Rh probe binding, fluorescence polarization. inhibition, % at 9.66 µM;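 active means inhibition above a cutoff: mean of compounds within the control limits plus 3 SD of those, cut at about 17% in these data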
# PRMT1 inh conf = confirmation of human PRMT1 inhibitors | shares compounds with PRMT1 inh | recombinant His-PRMT1, activity-based probe fluorescence polarization | inhibition, % at 2.79 µM | 42% of 3,300 active | AID 687036;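 active means mean inhibition across replicates above the hit cutoff derived for the earlier primary screen, cut at about 22% in these data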
# ABHD4 confirm = ABHD4 (mouse) inhibition, FP confirmation; shares compounds with ABHD4 inh; purified mABHD4, FP-Rh probe fluorescence polarization; inhibition, % at 8.92 µM; 55% of 1,800 active;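 active means mean inhibition across replicates above the hit cutoff set in the primary screen, cut at about 30% in these data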
# Numbers stand for hits; i = inactive; nt = not tested or not shown; ! = not active in a repeat. This is a sample that favours compounds with a hit; in the whole collection about 2.7% have one here.
SMILES,TCR CD3 inh,HTRA1 inh,ABHD4 inh,PRMT1 inh,SIAE inh,PRMT1 inh conf,ABHD4 confirm
O=C1NC(c2ccco2)Nc2sc3c(c21)CCN(Cc1ccccc1)C3 (stereo not given),i,i,i,31.2,i,i,nt
Cc1cc(C)cc(Cn2cc(CN3CC(N4CCN(CCO)CC4)CS3(=O)=O)nn2)c1 (stereo not given),i,nt,i,i,i,nt,nt
O=C(CSc1ccc(-c2ccco2)nn1)c1cccc([N+](=O)[O-])c1,i,i,31,31,i,i,i
CCn1cc(C(=O)NCc2ccc(C)o2)c2cc(OC)c(OC)cc2c1=O,i,i,i,i,i,nt,nt
C[C@@H]1CN([C@H](C)CO)C(=O)c2cc(NC(=O)Nc3ccccc3)ccc2O[C@@H](C)CCCCO[C@H]1CN(C)S(=O)(=O)c1ccc(F)cc1,nt,nt,i,i,i,nt,nt
O=C(Nc1ccccc1Br)C1CC(=O)N(c2ccc3c4c(cccc24)CC3)C1 (stereo not given),i,i,i,i,i,nt,nt
C[n+]1c2cc(N)ccc2cc2ccc(N)cc21,i,i,30!,147,25!,142,43
COc1cccc(-c2nc3sc4c(c3c(=O)[nH]2)CCCCC4)c1,i,i,i,i,i,nt,nt
CCc1cc(CNC(=O)C2CCC(=O)N(Cc3cccc(F)c3)C2)on1 (stereo not given),i,i,i,i,i,nt,nt
COc1ccc(NS(=O)(=O)c2ccc(C)c(C(=O)NNC(=O)c3ccccc3O)c2)cc1,i,i,i,i,i,nt,nt
NS(=O)(=O)c1ccc(-c2ccc(/C=C3\NC(=S)NC3=O)o2)cc1,i,i,39,53,i,27,i
CCc1nn(CC(=O)N2CC(C)CC(C)C2)c(=O)c2cccn12 (stereo not given),i,i,i,i,i,nt,nt
c1cncc(C2SCCCS2)c1,i,i,i,i,i,nt,nt
Cc1ccc(S(=O)(=O)N(C)[C@H]2C[C@H]3c4[nH]c5c(-c6ccccc6)cccc5c4CCN3C(=O)[C@H]2[C@H](C)O)cc1,i,nt,i,i,i,nt,nt
COc1ccc(C)cc1N(C)C(=O)Cc1c(C(=O)O)n(C)c2ccccc12,i,i,i,i,i,nt,nt
COc1ccc(N/C=C2\CCc3ccccc3C2=O)cc1,i,i,i,59,i,44,nt
CC(=O)OCCCNc1cc(SCc2ccco2)c2nonc2c1[N+](=O)[O-],i,i,49,54,i,i,i
N#Cc1c(Cl)nsc1NN,i,i,73,40,i,i,i
COC(=O)c1nn2c(C(F)(F)F)cc(-c3ccc(Br)o3)nc2c1Br,i,i,i,30,i,i,nt
CCCCCCCCN1C(=O)[C@@H](CC(=O)NCCCOC)C[C@@]2(C(=O)OC)C1=C[C@H](C(C)(C)C)O[C@@H]2C,i,nt,i,i,i,nt,nt
COC(=O)C1=C(O)/C(=C\c2ccc(CNS(=O)(=O)c3ccccc3)o2)N=C1C,i,i,32,39,i,i,i
C=C[C@]1(C)C=C2C(=O)[C@@]3(O)OC(=O)[C@@]4(CCCC(C)(C)[C@H]34)[C@@]2(O)CC1,i,nt,52,61,i,i,i
CN(C)S(=O)(=O)N1C(=O)c2ccccc2C1=O,i,i,i,i,i,nt,nt
CCOC(=O)c1c(/N=C/c2cccc([N+](=O)[O-])c2O)sc(C)c1C,i,i,33,28,i,i,i
Cc1ccc(Cl)cc1NC(=O)CSc1sc2c(O)cc(=O)[nH]c2c1C#N,i,i,i,i,i,nt,nt
SMILES,TCR CD3 inh,HTRA1 inh,ABHD4 inh,PRMT1 inh,SIAE inh,PRMT1 inh conf,ABHD4 confirm
Cn1c(SCC(=O)c2ccc(O)c(O)c2)nnc1-c1ccccc1,i,i,i,i,i,nt,nt
Cc1ccc(C(=O)NCC(=O)OCCCOC(=O)CNC(=O)c2ccc(C)cc2)cc1,i,i,i,i,i,nt,nt
COC(=O)COc1ccc(C2Nc3c(Cl)ccc(C(=O)O)c3C3C=CCC32)cc1 (stereo not given),i,i,36,69,i,29,i
COC(=O)[C@]12C[C@H](CC(=O)N3CCCCC3)C(=O)N(Cc3ccco3)C1=C[C@H](C1CCCC1)O[C@@H]2C,nt,nt,i,i,i,nt,nt
Cc1ccc(C)c(S(=O)(=O)N/N=C/c2ccc(N3CCOCC3)cc2)c1,i,i,i,i,i,nt,nt
C/C(CC(=O)Nc1ccccc1F)=N\NC(=O)Cc1ccc(Cl)cc1,i,i,i,i,i,nt,nt
O=C(CCNc1cccc(F)c1)c1cccc([N+](=O)[O-])c1,i,i,i,40.8,i,27.1,nt
CC1(C)CC(=O)C2=C(C1)OC(N)=C(C#N)C2c1cc2c(cc1[N+](=O)[O-])OCO2 (stereo not given),i,i,34,58,i,31,i
O=C(NCc1ccco1)c1cccnc1-c1nc2ccccc2s1,i,i,i,42,i,46,nt
N#CC1=C(N)SC(N)=C(C#N)C1C1C=CCCC1 (stereo not given),i,i,i,36,i,i,nt
CCCCCN(C(=O)CCC(=O)OCCOc1cccc(C)c1)c1c(N)n(CCCC)c(=O)[nH]c1=O,i,i,i,i,i,nt,nt
O=C(NCCCO)c1ccc2nc(-c3ccco3)c(-c3ccco3)nc2c1,i,i,37,34,i,44,i
COc1ccc(OC)c(C2Nc3c(Cl)ccc(C(=O)O)c3C3C=CCC32)c1 (stereo not given),i,i,47,46,i,28,i
Cc1ccc(CNC(=O)CCS(=O)(=O)c2cc(Br)cc3c2N(C(=O)C2CC2)CC3)o1,i,i,i,48,i,i,nt
O=C(CN1CCN(Cc2ccccc2F)CC1)Nc1ccccc1Cl,i,i,i,i,i,nt,nt
Nc1ccc(O)cc1C(=O)OCC(=O)c1ccc(C2CCCCC2)cc1,i,i,53,29,i,i,39
O=C(CN1C(=O)S/C(=C\c2cccs2)C1=O)Nc1ccc(O)cc1C(=O)O,i,i,i,32,i,i,nt
Cc1ccc2c(c1)C(=O)CCN2,i,i,i,i,i,nt,nt
NS(=O)(=O)c1cccc2c1c([N+](=O)[O-])cc1nc(O)c(O)nc12,i,i,31,26,i,27,i
CC(C)CN(CC(C)C)C(=O)CSc1nc2cccnc2n1C,nt,nt,i,i,i,nt,nt
Cc1ccc(-c2csc(NS(=O)(=O)c3cccc(F)c3)n2)o1,i,i,30,54,i,i,i
CN1c2ccccc2Sc2cc(N)ccc21,i,i,37,29,i,i,63
Cc1n[nH]c(=S)n(NC(=O)/C=C/C(=O)Nn2c(=S)[nH]nc(C)c2=O)c1=O,i,i,38,29,i,30,i
CCc1nc2ccc(C(=O)N(C)Cc3ccco3)cn2c1N(CC)C(=O)NCCc1ccccc1,i,nt,i,i,i,nt,nt
O=C(/C=C/c1ccco1)c1cccnc1,i,i,36,47,i,i,i
N#Cc1c(N)c(C#N)c(-c2ccc(O)cc2)c2c1CCCC2,i,i,i,i,i,nt,nt
COc1ccc(C(=O)CSC#N)cc1OC,i,i,i,41,i,23,nt
COCc1cc(N2CCN(C(=O)OC(C)(C)C)C[C@@H]2C)ccc1N1CC[C@@H](O)C1,i,nt,32,50,i,i,i
O=C(CSC1=NNC(c2ccccn2)S1)Nc1ccccc1 (stereo not given),i,i,53,66,i,46,i

# Assay outcomes deposited in PubChem by The Scripps Research Institute Molecular Screening Center.
